Results reported in ChEMBL document CHEMBL4152188, “Design, synthesis and biological evaluation of C(4) substituted monobactams as antibacterial agents against multidrug-resistant Gram-negative bacteria” (Eur J Med Chem, 2018).
Values after ≈ are worked out from the molar mass of the structure shown.

How the values were obtained:
Format in all cases: functional
Escherichia coli [1] = assay: Antibacterial activity against extended-spectrum beta-lactamase producing Escherichia coli isolate 212648 after 18 hrs by CLSI broth microdilution method; settings: isolate 212648, 18 h
Escherichia coli [2] = assay: Selectivity index, ratio of MIC for against extended-spectrum beta-lactamase producing Escherichia coli isolate 208687 to MIC for extended-spectrum beta-lactamase producing Escherichia coli isolate 208687 in presence of BPL
Escherichia coli [3] = assay: Antibacterial activity against Escherichia coli isolate 210737 after 18 hrs by CLSI broth microdilution method; settings: isolate 210737, 18 h
Escherichia coli [4] = assay: Antibacterial activity against extended-spectrum beta-lactamase producing Escherichia coli isolate 208687 after 18 hrs by CLSI broth microdilution method; settings: isolate 208687, 18 h
Escherichia coli [5] = assay: Antibacterial activity against extended-spectrum beta-lactamase producing Escherichia coli isolate 208687 after 18 hrs in presence of BPL by CLSI broth microdilution method; settings: isolate 208687, 18 h
In short: (§1)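 CLSI broth microdilution against clinical isolates (ESBL E. coli, KPC-2 MDR K. pneumoniae, IMP-4 MDR P. aeruginosa; five per species). Iron limitation: Mueller-Hinton broth supplemented with 16 mg/liter 2,2'-bipyridyl to complex iron and induce iron uptake systems. Read-out: MIC.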

Escherichia coli [6] = assay: Antibacterial activity against Escherichia coli isolate 210737 after 18 hrs in presence of BPL by CLSI broth microdilution method; settings: isolate 210737, 18 h; in short: as §1
Escherichia coli [7] = assay: Selectivity index, ratio of MIC for against Escherichia coli isolate 210737 to MIC for Escherichia coli isolate 210737 in presence of BPL
Escherichia coli [8] = assay: Antibacterial activity against extended-spectrum beta-lactamase producing Escherichia coli isolate 212648 after 18 hrs in presence of BPL by CLSI broth microdilution method; settings: isolate 212648, 18 h; in short: as §1
Escherichia coli [9] = assay: Selectivity index, ratio of MIC for against extended-spectrum beta-lactamase producing Escherichia coli isolate 212648 to MIC for extended-spectrum beta-lactamase producing Escherichia coli isolate 212648 in presence of BPL
Escherichia coli [10] = assay: Antibacterial activity against extended-spectrum beta-lactamase producing Escherichia coli isolate 209285 after 18 hrs by CLSI broth microdilution method; settings: isolate 209285, 18 h
Escherichia coli [11] = assay: Antibacterial activity against extended-spectrum beta-lactamase producing Escherichia coli isolate 209285 after 18 hrs in presence of BPL by CLSI broth microdilution method; settings: isolate 209285, 18 h; in short: as §1
Escherichia coli [12] = assay: Selectivity index, ratio of MIC for against extended-spectrum beta-lactamase producing Escherichia coli isolate 209285 to MIC for extended-spectrum beta-lactamase producing Escherichia coli isolate 209285 in presence of BPL
Escherichia coli [13] = assay: Antibacterial activity against extended-spectrum beta-lactamase producing Escherichia coli isolate 106342 after 18 hrs by CLSI broth microdilution method; settings: isolate 106342, 18 h
Escherichia coli [14] = assay: Antibacterial activity against extended-spectrum beta-lactamase producing Escherichia coli isolate 106342 after 18 hrs in presence of BPL by CLSI broth microdilution method; settings: isolate 106342, 18 h; in short: as §1
Escherichia coli [15] = assay: Selectivity index, ratio of MIC for against extended-spectrum beta-lactamase producing Escherichia coli isolate 106342 to MIC for extended-spectrum beta-lactamase producing Escherichia coli isolate 106342 in presence of BPL
Klebsiella pneumoniae [16] = assay: Antibacterial activity against KPC-2 producing Klebsiella pneumoniae isolate 212423 after 18 hrs by CLSI broth microdilution method; settings: isolate 212423, 18 h
Klebsiella pneumoniae [17] = assay: Antibacterial activity against KPC-2 producing Klebsiella pneumoniae isolate 212423 after 18 hrs in presence of BPL by CLSI broth microdilution method; settings: isolate 212423, 18 h; in short: as §1
Klebsiella pneumoniae [18] = assay: Selectivity index, ratio of MIC for against KPC-2 producing Klebsiella pneumoniae isolate 212423 to MIC for against KPC-2 producing Klebsiella pneumoniae isolate 212423 in presence of BPL
Klebsiella pneumoniae [19] = assay: Antibacterial activity against KPC-2 producing Klebsiella pneumoniae isolate 209632 after 18 hrs by CLSI broth microdilution method; settings: isolate 209632, 18 h
Klebsiella pneumoniae [20] = assay: Antibacterial activity against KPC-2 producing Klebsiella pneumoniae isolate 209632 after 18 hrs in presence of BPL by CLSI broth microdilution method; settings: isolate 209632, 18 h; in short: as §1
Klebsiella pneumoniae [21] = assay: Selectivity index, ratio of MIC for against KPC-2 producing Klebsiella pneumoniae isolate 209632 to MIC for against KPC-2 producing Klebsiella pneumoniae isolate 209632 in presence of BPL
Klebsiella pneumoniae [22] = assay: Antibacterial activity against KPC-2 producing Klebsiella pneumoniae isolate 209735 after 18 hrs by CLSI broth microdilution method; settings: isolate 209735, 18 h
Klebsiella pneumoniae [23] = assay: Antibacterial activity against KPC-2 producing Klebsiella pneumoniae isolate 209735 after 18 hrs in presence of BPL by CLSI broth microdilution method; settings: isolate 209735, 18 h; in short: as §1
Klebsiella pneumoniae [24] = assay: Selectivity index, ratio of MIC for against KPC-2 producing Klebsiella pneumoniae isolate 209735 to MIC for against KPC-2 producing Klebsiella pneumoniae isolate 209735 in presence of BPL
Klebsiella pneumoniae [25] = assay: Antibacterial activity against KPC-2 producing Klebsiella pneumoniae isolate 212232 after 18 hrs by CLSI broth microdilution method; settings: isolate 212232, 18 h
Klebsiella pneumoniae [26] = assay: Antibacterial activity against KPC-2 producing Klebsiella pneumoniae isolate 212232 after 18 hrs in presence of BPL by CLSI broth microdilution method; settings: isolate 212232, 18 h; in short: as §1
Klebsiella pneumoniae [27] = assay: Selectivity index, ratio of MIC for against KPC-2 producing Klebsiella pneumoniae isolate 212232 to MIC for against KPC-2 producing Klebsiella pneumoniae isolate 212232 in presence of BPL
Klebsiella pneumoniae [28] = assay: Antibacterial activity against KPC-2 producing Klebsiella pneumoniae isolate 212229 after 18 hrs by CLSI broth microdilution method; settings: isolate 212229, 18 h
Klebsiella pneumoniae [29] = assay: Antibacterial activity against KPC-2 producing Klebsiella pneumoniae isolate 212229 after 18 hrs in presence of BPL by CLSI broth microdilution method; settings: isolate 212229, 18 h; in short: as §1
Klebsiella pneumoniae [30] = assay: Selectivity index, ratio of MIC for against KPC-2 producing Klebsiella pneumoniae isolate 212229 to MIC for against KPC-2 producing Klebsiella pneumoniae isolate 212229 in presence of BPL
Pseudomonas aeruginosa [31] = assay: Antibacterial activity against IMP-4 producing Pseudomonas aeruginosa isolate 212886 after 18 hrs by CLSI broth microdilution method; settings: isolate 212886, 18 h
Pseudomonas aeruginosa [32] = assay: Antibacterial activity against IMP-4 producing Pseudomonas aeruginosa isolate 212886 after 18 hrs in presence of BPL by CLSI broth microdilution method; settings: isolate 212886, 18 h; in short: as §1
Pseudomonas aeruginosa [33] = assay: Selectivity index, ratio of MIC for against IMP-4 producing Pseudomonas aeruginosa isolate 212886 to MIC for against IMP-4 producing Pseudomonas aeruginosa isolate 212886 in presence of BPL
Pseudomonas aeruginosa [34] = assay: Antibacterial activity against IMP-4 producing Pseudomonas aeruginosa isolate 209471 after 18 hrs by CLSI broth microdilution method; settings: isolate 209471, 18 h
Pseudomonas aeruginosa [35] = assay: Antibacterial activity against IMP-4 producing Pseudomonas aeruginosa isolate 209471 after 18 hrs in presence of BPL by CLSI broth microdilution method; settings: isolate 209471, 18 h; in short: as §1
Pseudomonas aeruginosa [36] = assay: Selectivity index, ratio of MIC for against IMP-4 producing Pseudomonas aeruginosa isolate 209471 to MIC for against IMP-4 producing Pseudomonas aeruginosa isolate 209471 in presence of BPL
Pseudomonas aeruginosa [37] = assay: Antibacterial activity against IMP-4 producing Pseudomonas aeruginosa isolate 208247 after 18 hrs by CLSI broth microdilution method; settings: isolate 208247, 18 h
Pseudomonas aeruginosa [38] = assay: Antibacterial activity against IMP-4 producing Pseudomonas aeruginosa isolate 208247 after 18 hrs in presence of BPL by CLSI broth microdilution method; settings: isolate 208247, 18 h; in short: as §1
Pseudomonas aeruginosa [39] = assay: Selectivity index, ratio of MIC for against IMP-4 producing Pseudomonas aeruginosa isolate 208247 to MIC for against IMP-4 producing Pseudomonas aeruginosa isolate 208247 in presence of BPL
Pseudomonas aeruginosa [40] = assay: Antibacterial activity against IMP-4 producing Pseudomonas aeruginosa isolate 209321 after 18 hrs by CLSI broth microdilution method; settings: isolate 209321, 18 h
Pseudomonas aeruginosa [41] = assay: Antibacterial activity against IMP-4 producing Pseudomonas aeruginosa isolate 209321 after 18 hrs in presence of BPL by CLSI broth microdilution method; settings: isolate 209321, 18 h; in short: as §1
Pseudomonas aeruginosa [42] = assay: Selectivity index, ratio of MIC for against IMP-4 producing Pseudomonas aeruginosa isolate 209321 to MIC for against IMP-4 producing Pseudomonas aeruginosa isolate 209321 in presence of BPL
Pseudomonas aeruginosa [43] = assay: Antibacterial activity against IMP-4 producing Pseudomonas aeruginosa isolate 207272 after 18 hrs by CLSI broth microdilution method; settings: isolate 207272, 18 h
Pseudomonas aeruginosa [44] = assay: Antibacterial activity against IMP-4 producing Pseudomonas aeruginosa isolate 207272 after 18 hrs in presence of BPL by CLSI broth microdilution method; settings: isolate 207272, 18 h; in short: as §1
Pseudomonas aeruginosa [45] = assay: Selectivity index, ratio of MIC for against IMP-4 producing Pseudomonas aeruginosa isolate 207272 to MIC for against IMP-4 producing Pseudomonas aeruginosa isolate 207272 in presence of BPL

MIC (Escherichia coli [1]): 2 µg/mL (≈ 3.25 µM) | MIC (Escherichia coli [3]): 0.5 µg/mL (≈ 0.814 µM) | MIC (Escherichia coli [4]): 1 µg/mL (≈ 1.63 µM) | MIC (Escherichia coli [5]): 0.5 µg/mL | MIC (Escherichia coli [6]): 0.25 µg/mL | MIC (Escherichia coli [8]): 2 µg/mL | MIC (Escherichia coli [10]): 1 µg/mL (≈ 1.63 µM) | MIC (Escherichia coli [11]): 0.25 µg/mL | MIC (Escherichia coli [13]): 1 µg/mL (≈ 1.63 µM) | MIC (Escherichia coli [14]): 1 µg/mL | MIC (Klebsiella pneumoniae [16]): 0.5 µg/mL (≈ 0.814 µM) | MIC (Klebsiella pneumoniae [17]): 0.125 µg/mL | MIC (Klebsiella pneumoniae [19]): 4 µg/mL (≈ 6.51 µM) | MIC (Klebsiella pneumoniae [20]): 4 µg/mL | MIC (Klebsiella pneumoniae [22]): 16 µg/mL (≈ 26 µM) | MIC (Klebsiella pneumoniae [23]): 4 µg/mL | MIC (Klebsiella pneumoniae [25]): 1 µg/mL (≈ 1.63 µM) | MIC (Klebsiella pneumoniae [26]): 0.25 µg/mL | MIC (Klebsiella pneumoniae [28]): 0.25 µg/mL (≈ 0.407 µM) | MIC (Klebsiella pneumoniae [29]): 0.125 µg/mL | MIC (Pseudomonas aeruginosa [31]): 32 µg/mL (≈ 52.1 µM) | MIC (Pseudomonas aeruginosa [32]): 32 µg/mL | MIC (Pseudomonas aeruginosa [34]): 32 µg/mL (≈ 52.1 µM) | MIC (Pseudomonas aeruginosa [35]): 32 µg/mL | MIC (Pseudomonas aeruginosa [37]): 64 µg/mL (≈ 104 µM) | MIC (Pseudomonas aeruginosa [38]): 64 µg/mL | MIC (Pseudomonas aeruginosa [40]): 32 µg/mL (≈ 52.1 µM) | MIC (Pseudomonas aeruginosa [41]): 32 µg/mL | MIC (Pseudomonas aeruginosa [43]): 32 µg/mL (≈ 52.1 µM) | MIC (Pseudomonas aeruginosa [44]): 32 µg/mL
Compound: CC(C)C(O/N=C(\C(=O)N[C@@H]1C(=O)N(S(=O)(=O)O)[C@@H]1CN1CCNC1=O)c1csc(N)n1)c1cc(=O)c(O)cn1O (stereo not given in full)
Selectivity Index (Escherichia coli [2]): 2 | Selectivity Index (Escherichia coli [7]): 2 | Selectivity Index (Escherichia coli [9]): 1 | Selectivity Index (Escherichia coli [12]): 4 | Selectivity Index (Escherichia coli [15]): 1 | Selectivity Index (Klebsiella pneumoniae [18]): 4 | Selectivity Index (Klebsiella pneumoniae [21]): 1 | Selectivity Index (Klebsiella pneumoniae [24]): 4 | Selectivity Index (Klebsiella pneumoniae [27]): 4 | Selectivity Index (Klebsiella pneumoniae [30]): 2 | Selectivity Index (Pseudomonas aeruginosa [33]): 1 | Selectivity Index (Pseudomonas aeruginosa [36]): 1 | Selectivity Index (Pseudomonas aeruginosa [39]): 1 | Selectivity Index (Pseudomonas aeruginosa [42]): 1 | Selectivity Index (Pseudomonas aeruginosa [45]): 1
